Reference: paper PMC7511286 (European Journal of Drug Metabolism and Pharmacokinetics, 2020)
Marks after values point to notes of the source that are not given here.

Key:
[1] = MAD study: safety and tolerability; type: in vivo, human
Method in brief: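 Healthy males aged 18–55 took oral tablets. Treatment-emergent AEs were recorded by clinical evaluation. Vital signs (blood pressure, pulse), 12-lead and Holter ECG, physical examination, and urine and plasma laboratory tests were also assessed. AEs of special interest were hematuria and retroperitoneal colicky pain with suspected or confirmed nephrolithiasis. Subjects were hospitalized around dosing.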

[2] = MAD study: multiple ascending oral dose pharmacokinetics; type: in vivo, human
Method in brief: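 Healthy males took oral tablets once daily for 14 days after an overnight fast of at least 8 h, continued 1 h on profile days. Plasma was sampled 0.5–24 h after the day 0 dose, as troughs, and 0.5–72 h after the day 13 dose. LC-MS/MS used ESI−, LLOQ 0.1 μg/ml. AUC was by linear-log trapezoid. CL/F = dose/AUC0–24; RAAUC = AUC0–24 (day 13–14)/AUC0–24 (day 0–1).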

[3] = Day 13, 30 mg once daily, n = 12, geometric mean (geometric %CV)
[4] = Day 13, 40 mg once daily, n = 12, geometric mean (geometric %CV)
[5] = Day 13, 50 mg once daily not pre-dosed, n = 8, geometric mean (geometric %CV)
[6] = Day 13, 50 mg once daily pre-dosed, n = 8, geometric mean (geometric %CV)
[7] = Day 13–14 / Day 0–1, 30 mg once daily, n = 12, geometric mean (geometric %CV)

SMILES: COc1cccc(-c2ccc(NC(=O)C3=C(C(=O)O)CCC3)c(F)c2)c1 [IMU-838, vidofludimus calcium]
- TEAE Dyspepsia: subjects having the event ([1]; 50 mg, n = 16): 1 (6.3) N (%)
- TEAE Dysuria: subjects having the event ([1]; 50 mg, n = 16): 1 (6.3) N (%)
- TEAE Epistaxis: subjects having the event ([1]; 50 mg, n = 16): 1 (6.3) N (%)
- TEAE Flank pain: number of events ([1]; 50 mg, n = 16): 1
- TEAE Flank pain: subjects having the event ([1]; 50 mg, n = 16): 1 (6.3) N (%)
- TEAE Headache: subjects having the event ([1]; 50 mg, n = 16): 3 (18.8) N (%)
- TEAE Hematuria: subjects having the event ([1]; 50 mg, n = 16): 1 (6.3) N (%)
- TEAE Lipase increased: number of events ([1]; 50 mg, n = 16): 1
- TEAE Lipase increased: subjects having the event ([1]; 50 mg, n = 16): 1 (6.3) N (%)
- TEAE Nasopharyngitis: subjects having the event ([1]; 50 mg, n = 16): 4 (25.0) N (%)
- TEAE Tenderness: subjects having the event ([1]; 50 mg, n = 16): 1 (6.3) N (%)
- TEAEs Gastrointestinal disorders Total: number of events ([1]; 50 mg, n = 16): 3
- TEAEs Gastrointestinal disorders Total: subjects having the event ([1]; 50 mg, n = 16): 2 (12.5) N (%)
- TEAEs General disorders and administration site conditions Total: number of events ([1]; 50 mg, n = 16): 1
- TEAEs General disorders and administration site conditions Total: subjects having the event ([1]; 50 mg, n = 16): 1 (6.3) N (%)
- TEAEs Infections and infestations Total: number of events ([1]; 50 mg, n = 16): 4
- TEAEs Infections and infestations Total: subjects having the event ([1]; 50 mg, n = 16): 4 (25.0) N (%)
- TEAEs Investigations Total: number of events ([1]; 50 mg, n = 16): 1
- TEAEs Investigations Total: subjects having the event ([1]; 50 mg, n = 16): 1 (6.3) N (%)
- TEAEs Musculoskeletal and connective tissue disorders Total: number of events ([1]; 50 mg, n = 16): 1
- TEAEs Musculoskeletal and connective tissue disorders Total: subjects having the event ([1]; 50 mg, n = 16): 1 (6.3) N (%)
- TEAEs Nervous system disorders Total: number of events ([1]; 50 mg, n = 16): 3
- TEAEs Nervous system disorders Total: subjects having the event ([1]; 50 mg, n = 16): 3 (18.8) N (%)
- TEAEs Renal and urinary disorders Total: number of events ([1]; 50 mg, n = 16): 8
- TEAEs Renal and urinary disorders Total: subjects having the event ([1]; 50 mg, n = 16): 6 (37.5) N (%)
- TEAEs Respiratory, thoracic and mediastinal disorders Total: number of events ([1]; 50 mg, n = 16): 1
- TEAEs Total: number of events ([1]; 50 mg, n = 16): 22
- TEAEs Total: subjects having the event ([1]; 50 mg, n = 16): 10 (62.5) N (%)
- TEAE Hemoglobinuria: subjects having the event ([1]; 50 mg, n = 16, based solely on a positive dip stick test): 5 (31.3) N (%)
- tolerability ([1]; 30–50 mg once daily over 14 consecutive days): well tolerated
- deaths or serious AEs ([1]; single and multiple doses (SAD and MAD)): no deaths or serious AEs
- overall number of drug-related TEAEs ([1]; whole MAD study, 52 subjects including placebo): 53
- overall number of TEAEs ([1]; whole MAD study, 52 subjects including placebo, mild or moderate intensity): 79
- Cmax ([2]; Day 0, 30 mg, n = 12, geometric mean (geometric %CV)): 3.979 (39.5) μg/ml
- Cmax ([2]; Day 0, 40 mg, n = 12, geometric mean (geometric %CV)): 5.805 (32.3) μg/ml
- Cmax ([2]; Day 0, 50 mg not pre-dosed, n = 8, geometric mean (geometric %CV)): 5.016 (51.1) μg/ml
- AUC0–t [2, 3]: 188.554 (30.3) μg·h/ml
- CL/F [2, 3]: 4.985 (25.0) ml/min
- Cmax [2, 3]: 6.543 (25.8) μg/ml
- AUC0–t [2, 4]: 284.959 (25.3) μg·h/ml
- CL/F [2, 4]: 4.201 (22.6) ml/min
- Cmax [2, 4]: 10.911 (20.2) μg/ml
- CL/F ([2]; Day 13, 50 mg once daily all, n = 16, geometric mean (geometric %CV)): 5.008 (20.9) ml/min
- AUC0–t [2, 5]: 310.301 (32.7) μg·h/ml
- CL/F [2, 5]: 4.982 (27.3) ml/min
- Cmax [2, 5]: 10.841 (21.5) μg/ml
- AUC0–t [2, 6]: 304.154 (16.1) μg·h/ml
- CL/F [2, 6]: 5.034 (14.1) ml/min
- Cmax [2, 6]: 10.725 (20.1) μg/ml
- RAAUC (accumulation ratio for AUC0–24) [2, 7]: 1.958 (24.4)
- RACmax (accumulation ratio for Cmax) [2, 7]: 1.644 (37.6)
- RAAUC (accumulation ratio for AUC0–24) ([2]; Day 13–14 / Day 0–1, 40 mg once daily, n = 9, geometric mean, geometric %CV 23.1): 2.077^e (23.1)
- RACmax (accumulation ratio for Cmax) ([2]; Day 13–14 / Day 0–1, 40 mg once daily, n = 12, geometric mean (geometric %CV)): 1.880 (30.1)
- AUC(0-t) ([2]; male, human, plasma, oral, 30 mg, AUC0–24, Day 0, 30 mg, n = 12, geometric mean (geometric %CV)): 51200 ng·h/mL
- AUC(0-t) ([2]; male, human, plasma, oral, 30 mg, AUC0–t, geometric mean, Day 0, 30 mg): 51100 ng·h/mL
- Cmax ([2]; male, human, plasma, oral, 30 mg, Cmax, Day 0, 30 mg, n = 12, geometric mean (geometric %CV)): 3980 ng/mL
- Tmax ([2]; male, human, plasma, oral, 30 mg, tmax, Day 0, 30 mg, n = 12, median (minimum–maximum)): 3 h
- AUC(0-t) ([2]; male, human, plasma, oral, 40 mg, AUC0–t, geometric mean, Day 0, 40 mg): 71700 ng·h/mL
- Cmax ([2]; male, human, plasma, oral, 40 mg, Cmax, Day 0, 40 mg, n = 12, geometric mean (geometric %CV)): 5810 ng/mL
- Tmax ([2]; male, human, plasma, oral, 40 mg, tmax, Day 0, 40 mg, n = 12, median (minimum–maximum)): 3 h
- AUC(0-t) ([2]; male, human, plasma, oral, 50 mg, AUC0–24, Day 0, 50 mg not pre-dosed, n = 8, geometric mean (geometric %CV)): 67100 ng·h/mL
- AUC(0-t) ([2]; male, human, plasma, oral, 50 mg, AUC0–t, geometric mean, Day 0, 50 mg not pre-dosed): 66700 ng·h/mL
- Cmax ([2]; male, human, plasma, oral, 50 mg, Cmax, Day 0, 50 mg all, n = 16, geometric mean (geometric %CV)): 6040 ng/mL
- Cmax ([2]; male, human, plasma, oral, 50 mg, Cmax, Day 0, 50 mg not pre-dosed, n = 8, geometric mean (geometric %CV)): 5020 ng/mL
- Cmax ([2]; male, human, plasma, oral, 50 mg, Cmax, Day 0, 50 mg pre-dosed, n = 8, geometric mean (geometric %CV)): 7260 ng/mL
- Tmax ([2]; male, human, plasma, oral, 50 mg, tmax, Day 0, 50 mg all, n = 16, median (minimum–maximum)): 2 h
- Tmax ([2]; male, human, plasma, oral, 50 mg, tmax, Day 0, 50 mg not pre-dosed, n = 8, median (minimum–maximum)): 3 h
- Tmax ([2]; male, human, plasma, oral, 50 mg, tmax, Day 0, 50 mg pre-dosed, n = 8, median (minimum–maximum)): 2 h
- Tmax ([2]; male, human, plasma, oral, median tmax, range over groups, Day 0): 2 to 3 h
- accumulation factor for multiple daily dosing ([2]; multiple once-daily dosing): approximately 2
- dose dependence of plasma pharmacokinetics ([2]; repeated oral 30 to 50 mg, fasted): dose-proportional
